≈ marks a conversion by molar mass, not a printed value.
What was measured:
Mus musculus [1] = species: Mus musculus; test: Anticonvulsant activity in 6-Hz induced seizure mouse model assessed as protection against 6-Hz induced seizure; assay type: functional
Method in brief: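 Tonic currents recorded from voltage-clamped ([…]) dentate gyrus granule cells of wild-type female mice. Value is fold potentiation of the mean normalized tonic response to 1 µM GABA, from four to eight cells per steroid and concentration. Anticonvulsant ED50 determined in the mouse 6-Hz psychomotor seizure model.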

[2] = molecular target: GABA-A receptor; anion channel (Homo sapiens) (UniProt P14867+P47870+P18507+P28472+P48169+Q99928+Q9UN88+P34903+O00591+O14764+Q8N1C3+P18505+P78334+P47869+P31644+Q16445); test: Potentiation of NAS mediated GABA (unknown origin) tonic effect assessed as fold potentiation; assay type: protein-complex assay; conditions: filed as activator
[3] = molecular target: GABA-A receptor; anion channel; test: Displacement of [35S]-TBPS from rat synaptosomes GABAA receptor incubated for 90 mins by liquid scintillation counting method; assay type: subcellular, Synaptosome
[4] = molecular target: Glutamate NMDA receptor; GRIN1/GRIN2B (Homo sapiens, UniProt Q05586+Q13224); test: Inhibition of GluN1/GluN2B NMDA receptor (unknown origin) expressed in HEK293 cells; assay type: cell-based
Method in brief: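 Potency measured in HEK293 cells transfected with rat GluN1 and GluN2B subunits.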

[5] = molecular target: GABA-A receptor; anion channel; test: Displacement of [35S]-TBPS GABAA receptor in Wistar rat brain membrane incubated for 60 mins by competitive binding assay; assay type: cell membranes
[6] = Permeability coefficient across apical to basolateral side in human Caco-2 cells assessed as drug recovery at pH 7.4; assay type: ADME, cell-based; conditions: Caco-2, pH 7.4, read-out: Drug recovery
[7] = Permeability coefficient across apical to basolateral side in human Caco-2 cells at pH 7.4; assay type: ADME, cell-based; conditions: Caco-2, pH 7.4, read-out: permeability
Rattus norvegicus = test: Neuroprotective activity against transient middle cerebral artery occlusion induced cerebral infraction Sprague-Dawley rat model assessed as decrease in cerebral infraction volume at 12 mg/kg, ip and measured after 7 days by TTC staining based assay; assay type: functional; set-up: scale not given: the % may be the effect or the level left; conditions: time 7 day
[8] = Inhibition of NMDA current in Sprague-Dawley rat Cortical neuron; assay type: functional, cell-based; conditions: cortical neurone
[9] = Inhibition of NMDA induced calcium increase in Sprague-Dawley rat Cortical neuron; assay type: functional, cell-based, Cortical neurone
[10] = molecular target: T1, GABA-A receptor; alpha-1/beta-2/gamma-2 (Homo sapiens, UniProt P14867+P18507+P47870); test: Positive allosteric modulation of human GABAA alpha1beta2gamma2 receptor expressed in Xenopus laevis oocytes by two-microelectrode voltage-clamp assay; assay type: cell-based, Oocyte
T1 sequence (P14867 whole entry): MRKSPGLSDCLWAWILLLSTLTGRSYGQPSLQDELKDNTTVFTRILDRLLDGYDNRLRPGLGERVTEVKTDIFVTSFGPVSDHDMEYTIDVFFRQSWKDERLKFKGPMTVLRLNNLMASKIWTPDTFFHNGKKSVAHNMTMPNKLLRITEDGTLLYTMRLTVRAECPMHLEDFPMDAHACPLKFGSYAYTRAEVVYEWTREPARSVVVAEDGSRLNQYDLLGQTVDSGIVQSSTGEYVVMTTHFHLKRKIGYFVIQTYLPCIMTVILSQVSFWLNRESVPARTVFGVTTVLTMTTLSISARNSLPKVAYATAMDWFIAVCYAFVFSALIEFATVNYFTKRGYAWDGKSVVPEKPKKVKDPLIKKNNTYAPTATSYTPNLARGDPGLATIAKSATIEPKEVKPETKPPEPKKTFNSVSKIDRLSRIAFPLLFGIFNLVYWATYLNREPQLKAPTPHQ
T1 sequence (P47870 whole entry): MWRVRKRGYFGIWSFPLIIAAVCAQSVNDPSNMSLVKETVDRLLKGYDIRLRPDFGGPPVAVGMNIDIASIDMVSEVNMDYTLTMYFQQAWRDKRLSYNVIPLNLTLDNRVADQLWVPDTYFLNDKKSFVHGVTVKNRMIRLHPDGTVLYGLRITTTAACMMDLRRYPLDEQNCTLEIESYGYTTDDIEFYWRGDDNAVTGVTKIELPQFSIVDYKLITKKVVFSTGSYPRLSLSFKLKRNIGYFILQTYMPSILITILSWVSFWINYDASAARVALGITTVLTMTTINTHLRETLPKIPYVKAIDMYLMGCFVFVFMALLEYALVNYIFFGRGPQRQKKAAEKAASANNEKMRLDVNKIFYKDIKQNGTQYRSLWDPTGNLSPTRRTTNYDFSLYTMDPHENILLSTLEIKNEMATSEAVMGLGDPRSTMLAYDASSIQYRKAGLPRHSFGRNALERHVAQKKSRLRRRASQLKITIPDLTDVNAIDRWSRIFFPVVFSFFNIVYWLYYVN
T1 sequence (P18507 whole entry): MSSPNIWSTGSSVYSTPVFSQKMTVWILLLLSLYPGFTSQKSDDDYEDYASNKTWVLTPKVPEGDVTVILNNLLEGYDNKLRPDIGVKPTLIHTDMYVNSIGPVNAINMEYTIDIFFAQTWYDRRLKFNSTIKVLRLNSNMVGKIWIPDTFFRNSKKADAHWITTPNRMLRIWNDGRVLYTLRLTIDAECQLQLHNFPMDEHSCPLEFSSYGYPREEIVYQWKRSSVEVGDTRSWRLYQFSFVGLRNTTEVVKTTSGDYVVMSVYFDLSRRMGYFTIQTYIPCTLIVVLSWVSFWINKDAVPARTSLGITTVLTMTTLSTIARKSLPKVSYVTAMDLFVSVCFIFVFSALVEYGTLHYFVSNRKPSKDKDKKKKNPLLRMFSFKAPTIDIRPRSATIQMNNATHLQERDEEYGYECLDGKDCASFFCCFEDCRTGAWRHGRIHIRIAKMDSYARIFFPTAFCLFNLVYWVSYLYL
Method in brief: (§1)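 PAM activity measured as EC50 in Xenopus oocytes expressing α1β2γ2L or α2β1γ2L GABAA receptors.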

[11] = molecular target: T2, Gamma-aminobutyric acid receptor subunit alpha-2/beta-1/gamma-2 (Homo sapiens, UniProt P18505+P18507+P47869); test: Positive allosteric modulation of human GABAA alpha2beta1gamma2 receptor expressed in Xenopus laevis oocytes by two-microelectrode voltage-clamp assay; assay type: cell-based, Oocyte; method in brief: as §1
T2 sequence (P18507 whole entry): T1 sequence (P18507 whole entry)
T2 sequence (P18505 whole entry): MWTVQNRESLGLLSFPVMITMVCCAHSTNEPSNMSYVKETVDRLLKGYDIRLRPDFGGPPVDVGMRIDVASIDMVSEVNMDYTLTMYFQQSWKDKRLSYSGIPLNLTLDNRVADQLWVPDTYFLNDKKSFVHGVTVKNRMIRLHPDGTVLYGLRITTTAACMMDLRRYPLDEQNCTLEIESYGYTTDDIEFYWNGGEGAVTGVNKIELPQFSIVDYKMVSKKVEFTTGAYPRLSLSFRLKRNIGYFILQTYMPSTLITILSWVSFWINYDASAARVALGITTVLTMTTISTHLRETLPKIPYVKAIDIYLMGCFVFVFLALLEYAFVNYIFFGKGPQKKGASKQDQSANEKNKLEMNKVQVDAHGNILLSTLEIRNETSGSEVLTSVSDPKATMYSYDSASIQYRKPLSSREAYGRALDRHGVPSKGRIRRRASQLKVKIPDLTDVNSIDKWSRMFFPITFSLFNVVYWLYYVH
T2 sequence (P47869 whole entry): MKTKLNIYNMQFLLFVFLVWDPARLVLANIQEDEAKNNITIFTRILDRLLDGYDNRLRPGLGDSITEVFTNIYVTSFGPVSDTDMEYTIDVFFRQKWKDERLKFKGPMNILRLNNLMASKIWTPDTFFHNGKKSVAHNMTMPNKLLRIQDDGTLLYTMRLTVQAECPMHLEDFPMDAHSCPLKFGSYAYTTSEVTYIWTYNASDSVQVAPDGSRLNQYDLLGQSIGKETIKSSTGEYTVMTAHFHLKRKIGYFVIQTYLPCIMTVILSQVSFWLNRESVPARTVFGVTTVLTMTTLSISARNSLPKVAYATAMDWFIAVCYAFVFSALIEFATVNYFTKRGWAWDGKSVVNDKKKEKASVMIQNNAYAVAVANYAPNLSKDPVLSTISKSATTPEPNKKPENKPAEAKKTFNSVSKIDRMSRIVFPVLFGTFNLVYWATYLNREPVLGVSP

[12] = Solubility of the compound in 45% HPbetaCD; assay type: physicochemical
Mus musculus [13] = species: Mus musculus; test: Anxiolytic activity in mouse assessed as increase in time spent in open arm by elevated plus maze test; assay type: functional; conditions: read-out: MED
Method in brief: (§2)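 Mice were dosed orally. Anxiolytic activity was tested in the elevated plus maze and reported as minimum effective dose. Anticonvulsant activity was tested against pentylenetetrazole-induced seizures and reported as ED50. Therapeutic indices were given for the anxiolytic and anticonvulsant read-outs against a preliminary mouse safety measure.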

Mus musculus [14] = test: Anticonvulsant activity in PTZ induced mouse administered orally; assay type: functional; conditions: route po; method in brief: as §2
[15] = Therapeutic index, ratio of AD50 for mouse to MED for anxiolytic activity in mouse assessed as increase in time spent in open arm by elevated plus maze test; assay type: toxicity; conditions: read-out: TI; method in brief: as §2
[16] = Therapeutic index, ratio of AD50 for mouse to ED50 for anticonvulsant activity in PTZ induced mouse administered orally; assay type: toxicity; conditions: in vivo, route po, read-out: TI; method in brief: as §2

Chain of Glutamate NMDA receptor; GRIN1/GRIN2B (Q13224 whole entry, other chains not shown): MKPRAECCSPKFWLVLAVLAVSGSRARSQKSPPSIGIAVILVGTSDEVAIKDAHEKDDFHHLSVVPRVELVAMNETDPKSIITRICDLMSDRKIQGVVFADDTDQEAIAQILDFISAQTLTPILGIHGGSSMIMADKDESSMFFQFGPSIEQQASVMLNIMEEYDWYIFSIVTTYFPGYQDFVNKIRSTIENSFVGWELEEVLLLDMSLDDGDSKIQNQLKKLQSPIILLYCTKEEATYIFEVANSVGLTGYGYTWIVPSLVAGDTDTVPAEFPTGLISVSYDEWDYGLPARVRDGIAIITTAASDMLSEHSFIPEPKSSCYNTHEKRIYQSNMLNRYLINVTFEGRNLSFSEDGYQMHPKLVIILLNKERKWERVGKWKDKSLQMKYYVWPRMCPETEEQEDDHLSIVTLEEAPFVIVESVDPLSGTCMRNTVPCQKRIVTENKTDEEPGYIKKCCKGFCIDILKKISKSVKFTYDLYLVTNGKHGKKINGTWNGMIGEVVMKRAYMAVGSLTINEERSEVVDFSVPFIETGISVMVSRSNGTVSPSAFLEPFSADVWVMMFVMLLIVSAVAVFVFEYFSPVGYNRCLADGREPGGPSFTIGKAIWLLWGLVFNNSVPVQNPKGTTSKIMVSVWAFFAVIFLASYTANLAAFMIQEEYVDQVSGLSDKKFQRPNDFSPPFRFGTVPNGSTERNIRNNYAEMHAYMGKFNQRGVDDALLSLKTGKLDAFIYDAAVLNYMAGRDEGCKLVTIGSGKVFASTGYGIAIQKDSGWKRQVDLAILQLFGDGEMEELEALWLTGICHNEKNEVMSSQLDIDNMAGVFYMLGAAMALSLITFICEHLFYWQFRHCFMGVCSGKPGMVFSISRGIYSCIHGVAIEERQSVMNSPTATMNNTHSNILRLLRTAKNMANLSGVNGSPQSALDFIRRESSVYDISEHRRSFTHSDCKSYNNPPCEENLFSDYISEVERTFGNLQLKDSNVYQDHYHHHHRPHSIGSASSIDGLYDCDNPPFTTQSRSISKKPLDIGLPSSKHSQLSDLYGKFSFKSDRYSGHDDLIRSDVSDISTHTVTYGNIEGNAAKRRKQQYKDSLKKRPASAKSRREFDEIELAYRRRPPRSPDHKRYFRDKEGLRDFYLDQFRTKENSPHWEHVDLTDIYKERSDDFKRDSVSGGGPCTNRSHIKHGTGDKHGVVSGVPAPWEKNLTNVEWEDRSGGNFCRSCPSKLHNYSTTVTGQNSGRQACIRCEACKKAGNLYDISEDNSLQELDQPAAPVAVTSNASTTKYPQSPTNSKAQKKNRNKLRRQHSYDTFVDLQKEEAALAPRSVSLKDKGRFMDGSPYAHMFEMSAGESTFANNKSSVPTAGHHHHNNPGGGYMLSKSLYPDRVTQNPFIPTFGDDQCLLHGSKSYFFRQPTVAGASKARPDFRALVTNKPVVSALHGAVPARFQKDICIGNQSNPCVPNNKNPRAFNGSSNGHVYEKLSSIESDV

CC(=O)[C@H]1CC[C@H]2[C@@H]3CC[C@H]4C[C@H](O)CC[C@]4(C)[C@H]3C(=O)C[C@]12C [ALFAXALONE]
ED50 (Mus musculus [1]): 8.8 mg/kg
fold change (FC) [2]: 1.98

CC(=O)[C@H]1CC[C@H]2[C@@H]3C[C@H]4OC[C@@]5(CC[C@@H](O)CC45)[C@H]3CC[C@]12C (stereo not given in full)
IC50 [3]: 0.141 µM

CC(=O)[C@H]1CC[C@H]2[C@@H]3CC[C@@H]4C[C@H](OC(=O)[C@@H](N)CCC(=O)O)CC[C@]4(C)[C@H]3CC[C@]12C
IC50 [4]: 51.7 µM

COCCC(CO)(CCOC)C(=O)[C@H]1CC[C@H]2[C@@H]3CC[C@H]4C[C@@H]5O[C@@H]5C[C@]4(C)[C@H]3CC[C@]12C
IC50 [5]: 5 µM

CC(=O)[C@H]1CC[C@H]2[C@@H]3CC[C@H]4C[C@H](O)CC[C@]4(C)[C@H]3CC[C@]12C [BREXANOLONE]
ED50 (Mus musculus [1]): 4.2 mg/kg
fold change (FC) [2]: 4.36
IC50 [3]: 0.086 µM

C[C@@]12CCC[C@H]1[C@@H]1CC[C@@H]3C[C@H](NC(=O)CC(=O)O)CC[C@]3(C)[C@H]1CC2
IC50 [4]: 15.4 µM

COCC(=O)[C@H]1CC[C@H]2[C@@H]3CC[C@H]4C[C@@H]5O[C@@H]5C[C@]4(C)[C@H]3CC[C@]12C
IC50 [5]: 0.625 µM

CC(=O)[C@H]1CC[C@H]2[C@@H]3CC[C@H]4C[C@@H]5O[C@@H]5C[C@]4(C)[C@H]3CC[C@]12C
IC50 [5]: 0.255 µM

C[C@@]12CCC[C@H]1[C@@H]1CC[C@@H]3C[C@H](NC(=O)[C@@H](N)CCC(=O)O)CC[C@]3(C)[C@H]1CC2
recovery [6]: < 50%
Papp A→B [7]: 0.22 ×10⁻⁶ cm/s
IC50 [4]: 1.4 µM

C[C@]12CC[C@@H](O)C[C@@H]1CC[C@@H]1[C@@H]2CC[C@]2(C)[C@@H](C(=O)CO)CC[C@@H]12
ED50 (Mus musculus [1]): 5 mg/kg
fold change (FC) [2]: 3.52

CC(=O)[C@H]1CC[C@H]2[C@@H]3CC[C@@H]4C[C@H](O)CC[C@]4(C)[C@H]3CC[C@]12C [ELTANOLONE]
ED50 (Mus musculus [1]): 7.7 mg/kg
fold change (FC) [2]: 2.24

C=C(C)CC[C@@H](C)[C@H]1CC[C@H]2[C@@H]3C[C@@H](O)[C@@]4(O)C[C@H](O)CC[C@]4(CO)[C@H]3CC[C@]12C
Activity (Rattus norvegicus): 30%
IC50 [8]: 10.3 µM
IC50 ([9]; Rattus norvegicus, Sprague-Dawley, Cortical neurone): 7.8 µM
IC50 ([9]; cortical neurone): 10.3 µM

CC(=O)[C@H]1CC[C@H]2[C@@H]3CC[C@H]4C[C@H](O)C[C@H]5O[C@H](C[C@]12C)[C@@H]3[C@]45C
IC50 [3]: 0.093 µM

CC(=O)[C@H]1CC[C@H]2[C@@H]3CC[C@H]4C[C@@H](O)CC[C@]4(C)[C@H]3CC[C@]12C [SEPRANOLONE]
ED50 (Mus musculus [1]): > 100 mg/kg
fold change (FC) [2]: 0.76

CC(=O)[C@H]1CC[C@H]2[C@@H]3CC[C@H]4C[C@](C)(O)CC[C@]4(C)[C@H]3CC[C@]12C [GANAXOLONE]
ED50 (Mus musculus [1]): 1.5 mg/kg
fold change (FC) [2]: 3.47
EC50 [10]: 0.2 µM
EC50 [11]: 0.1 µM
solubility [12]: 20 mM (≈ 6650 µg/mL)
minimal effective dose (Mus musculus [13]): 20 mg/kg
ED50 (Mus musculus [14]): 23 mg/kg
selectivity ratio [15]: 3.3
selectivity ratio [16]: 3

C[C@@]12CCC[C@H]1[C@@H]1CC[C@@H]3C[C@H](NC(=O)O)CC[C@]3(C)[C@H]1CC2
IC50 [4]: 21.7 µM

CC(=O)[C@H]1CC[C@H]2[C@@H]3CC[C@@H]4C[C@H](O)C[C@@H]5O[C@H](C[C@]12C)[C@@H]3[C@]45C
IC50 [3]: 0.49 µM

C[C@@]12CCC[C@H]1[C@@H]1CC[C@@H]3C[C@H](NC(=O)[C@@H](N)CC(=O)O)CC[C@]3(C)[C@H]1CC2
recovery [6]: < 50%
Papp A→B [7]: 0.22 ×10⁻⁶ cm/s
IC50 [4]: 1 µM

CC(=O)[C@H]1CC[C@H]2[C@@H]3CCC4=C[C@H](O)C[C@@H]5O[C@H](C[C@]12C)[C@@H]3[C@]45C
IC50 [3]: 0.072 µM

— ChEMBL document CHEMBL5260830, “Breakthroughs in neuroactive steroid drug discovery” (Bioorg Med Chem Lett, 2018)
